Compound activity as filed in PubChem BioAssay.
TMEM16A inh: mouse TMEM16A channel inhibition, primary screen. Q8BHY3. HEK293 TMEM16A/YFP iodide influx fluorescence, ionomycin. normalized B-score (activity score, 25-100; higher = stronger inhibition) at 10 µM. actives 1.2% (n = 310,000). AID 588511;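 active = ratio plate-corrected score three or more library SD toward inhibition, starting fluorescence score within five deviations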;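 note: score derived from kinetic fluorescence span divided by baseline fluorescence per well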
DNA FID counter: fluorescent intercalator displacement, NS3 helicase counter-screen; inhibition, % at 7.9 µM; actives 0.17% (n = 290,000); AID 1845; DNA fluorescent intercalator displacement, fluorescence; in the data active = inhibition above about 37%;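 note: higher means more ethidium bromide displaced from hairpin DNA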
Kir21 block: inhibitors of mouse Kir2.1 inward-rectifier potassium channel. P35561. HEK293-Kir2.1, FluxOR thallium flux fluorescence; active compounds read low. B-score at 10 µM. actives 0.85% (n = 310,000);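 active = fluorescence ratio B-score at or below minus 3 SD of library scores, with starting-brightness B-score within 2 SD, cut at about -4.2 in these data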;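 note: channel flux triggered by added potassium and thallium sulfate stimulus; B-score of peak minus minimum fluorescence over baseline after thallium stimulus; more negative B-score means stronger Kir2.1 block with less thallium influx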
SR-BI HDL uptake: inhibitors of mouse SR-BI mediated HDL lipid uptake; Q61009; ldlA[mSR-BI] CHO cells, DiI-HDL uptake fluorescence, 3 h; inhibition, % at 12.5 µM; actives 0.96% (n = 320,000); AID 488896;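 active = mean replicate inhibition of at least 70% and a set share of replicates each scoring 70 or more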
Target sequence (Q61009 whole entry, looked up): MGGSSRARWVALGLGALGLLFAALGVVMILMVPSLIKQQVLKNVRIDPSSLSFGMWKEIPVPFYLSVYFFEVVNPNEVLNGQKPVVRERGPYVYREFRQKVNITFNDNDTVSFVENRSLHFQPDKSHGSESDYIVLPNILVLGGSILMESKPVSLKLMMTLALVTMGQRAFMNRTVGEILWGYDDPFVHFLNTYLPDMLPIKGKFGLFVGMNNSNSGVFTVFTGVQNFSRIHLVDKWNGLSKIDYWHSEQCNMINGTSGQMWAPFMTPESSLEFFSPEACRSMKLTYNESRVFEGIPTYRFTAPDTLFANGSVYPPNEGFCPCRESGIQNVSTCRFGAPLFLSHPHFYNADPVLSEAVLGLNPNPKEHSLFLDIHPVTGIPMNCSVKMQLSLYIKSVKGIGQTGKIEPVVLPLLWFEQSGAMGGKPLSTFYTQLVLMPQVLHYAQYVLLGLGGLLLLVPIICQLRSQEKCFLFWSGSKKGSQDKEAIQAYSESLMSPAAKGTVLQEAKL
SR-BI DiI-HDL act: activators of SR-BI mediated HDL lipid uptake. activation, % at 12.5 µM. actives 0.096% (n = 320,000). AID 504775. CHO ldlA[mSR-BI] cells, DiI-HDL uptake fluorescence, 3 h; 100 = double the neutral-control signal;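 active = mean replicate activation of at least 60% and every replicate at or above 60%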
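Material – SR-BI-overexpressing, LDLR-lacking CHO cells · Medium – BSA-supplemented, HEPES-buffered Ham's F12, pH 7.4 · Doses – single concentration · Times – compound with DiI-HDL co-incubation, 3 h at 37 °C · Measured by – bottom-read fluorescence, 550/595 nm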
ANO1 activ: mouse TMEM16A channel activation, primary screen; Q8BHY3; HEK293 TMEM16A/YFP-H148Q/I152L, iodide quench fluorescence; active compounds read low; B-score at 10 µM; actives 0.3% (n = 340,000);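 active = fluorescence-ratio B-score plate-corrected deviation score at least 3 library SD below zero, with starting fluorescence score within 5 deviations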;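 note: channel opened by trigger with iodide after compound preincubation; score built on the fluorescence ratio of max minus min over baseline; more negative score means more quench and so TMEM16A activation or potentiation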
hERG ctr: hERG (human) inhibition as Kir2.1 counter-screen; actives 20% (n = 320); hERG-expressing cells, thallium flux; shares compounds with Kir21 block; inhibition, % at 10 µM;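 note: host cells are CHO cells stably expressing hERG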
KCNK9 spec: selectivity of Kir2.1 inhibitors: effect on human KCNK9 | shares compounds with Kir21 block | KCNK9-expressing cells, ion flux inhibition | inhibition, % at 10 µM | actives 5% (n = 320) | AID 2329
Kir2-1 patch inh: inhibitors of mouse Kir2.1 potassium channel | shares compounds with Kir21 block | inhibition, % at 25 µM | actives 71% (n = 320) | Kir2.1 cells, automated patch-clamp current inhibition
Large screens that a line does not name were inactive (follow-up assays come after a bar, where shown). Sampled rows, rich in hits. Any-hit rate of the full collection: about 3%. Unless noted, the rule behind the calls is not given here.

O=C(NCCN1CCCCC1)c1ccc(F)cc1Cl	none
O=C(O)c1cc(NC(=O)c2ccccc2F)cc(NC(=O)c2ccccc2F)c1	none
O=C(NCc1ccccc1Cl)C1CCCN1S(=O)(=O)c1ccccc1F (stereo unspecified)	none
CC(C)CCC(CCNCc1ccccn1)c1ccc(Cl)cc1 (stereo unspecified)	Kir21 block -6.7 | hERG ctr 70% | KCNK9 spec inactive | Kir2-1 patch inh inactive
Cc1ccccc1-c1nnc(NC(=O)c2ccc(N3C(=O)CCC3=O)cc2)s1	none
O=C(Oc1cccc(OC(=O)c2ccco2)c1)c1ccco1	Kir21 block -5.7 | hERG ctr inactive | KCNK9 spec inactive | Kir2-1 patch inh inactive
NC(=S)NNC(=O)c1cccc(Cl)c1	none
COc1ccc(CC(=O)N2CCc3ccccc3C2)cc1	none
CC(C)C(=O)Nc1cccc(COc2ccccc2CN(Cc2ccccc2)C(=O)OC(C)(C)C)c1	none (no result: TMEM16A inh, DNA FID counter, Kir21 block, ANO1 activ)
NC(=O)C1=C[C@H](c2ccc(Br)cc2)C[C@H](OCc2ccc(CO)cc2)O1	Kir21 block -7.1 | hERG ctr inactive | KCNK9 spec inactive | Kir2-1 patch inh 23%
CN(CCOc1cccc2ccccc12)Cc1ccccc1	none
Cc1ccc(/C=C2\SC(=S)N(NS(=O)(=O)c3ccc(C)cc3)C2=O)cc1	none
Cc1cc(NC(=O)c2ccc(F)cc2)n(-c2ccccn2)n1	none
CCOC(=O)C(NS(=O)(=O)c1ccc(Br)cc1)C(C)C (stereo unspecified)	Kir21 block -8.5 | hERG ctr inactive | KCNK9 spec inactive | Kir2-1 patch inh 49%
Nc1ccc(-c2ccc(N)cc2C(F)(F)F)c(C(F)(F)F)c1	Kir21 block -6.4 | hERG ctr inactive | KCNK9 spec 48% | Kir2-1 patch inh inactive
CCOc1ccccc1OCCN1CCCC1	none
CCNCc1cc(Cl)c(OCc2ccccc2)c(OCC)c1	Kir21 block -7 | hERG ctr inactive | KCNK9 spec inactive | Kir2-1 patch inh 47%
CCOc1ccc(S(=O)(=O)N2CCN(CN3C(=O)CC4(CCCC4)C3=O)CC2)cc1	SR-BI DiI-HDL act inconclusive (no result: TMEM16A inh, DNA FID counter, Kir21 block)
COc1ccc(N/N=C(\C#N)C(N)=O)cc1	none
Cc1ccc(-c2nnc(N3CCCCCC3)c3ccccc23)cc1	none (no result: SR-BI HDL uptake, SR-BI DiI-HDL act)
Cc1cccc(NC(=O)C2C3CCCCC32)c1 (stereo unspecified)	none
Cc1[nH]n(-c2ccccc2)c(=O)c1S(=O)(=O)c1ccccc1	Kir21 block -15 | hERG ctr inactive | KCNK9 spec inactive | Kir2-1 patch inh 66%
c1ccc(CNc2c3ccccc3nc3ccccc23)cc1	Kir21 block -8.3 | hERG ctr 70% | KCNK9 spec inactive | Kir2-1 patch inh 16%
O=[N+]([O-])c1cc(C=Nc2cccc3c(O)cccc23)ccc1Cl	none (no result: SR-BI HDL uptake, SR-BI DiI-HDL act, ANO1 activ)
CN(C)C1=NCCN1CCC1CCCCC1	none (no result: DNA FID counter, Kir21 block)
COC(=O)CN(c1nc(C)cc(OC)n1)S(=O)(=O)c1ccc(C)cc1	none
CC1CCN(S(=O)(=O)c2ccc(NC(=O)CCN3C(=O)C4CC=CCC4C3=O)cc2)CC1 (stereo unspecified)	none (no result: TMEM16A inh, DNA FID counter, Kir21 block)
CCCN(CCC)S(=O)(=O)c1ccc(Cl)c(OC)c1	Kir21 block -6.2 | hERG ctr inactive | KCNK9 spec inactive | Kir2-1 patch inh 32%
CN1CCc2c(n(CC(O)CNCc3ccccc3)c3ccccc23)C1=O (stereo unspecified)	Kir21 block -6 | hERG ctr inactive | KCNK9 spec 31% | Kir2-1 patch inh inactive
CCc1cc(-c2n[nH]c(C)c2-c2nc(C)cs2)c(O)cc1OC	Kir21 block -11 | hERG ctr inactive | KCNK9 spec inactive | Kir2-1 patch inh 6.3%
Cn1c(-c2ccc(F)cc2)cnc1NCc1ccc(F)cc1	Kir21 block -10 | hERG ctr inactive | KCNK9 spec inactive | Kir2-1 patch inh 60%
CC(OC(=O)c1cccc(NS(C)(=O)=O)c1)C(=O)Nc1ccc2c(c1)OCO2 (stereo unspecified)	none (no result: TMEM16A inh, DNA FID counter, Kir21 block)
COc1ccc(Cl)c(N2CCN(CCCNC(=O)Nc3ccc(C)cc3)CC2)c1	Kir21 block -6.3 (no result: SR-BI HDL uptake, SR-BI DiI-HDL act) | hERG ctr 70% | KCNK9 spec inactive | Kir2-1 patch inh 4.8%
CN(C)CCCOc1ccc(C(C)(C)c2ccccc2)cc1	Kir21 block -6.6 | hERG ctr inactive | KCNK9 spec inactive | Kir2-1 patch inh 39%
COc1cc(CNCc2ccc(Br)cc2)cc(OC)c1	Kir21 block -7.5 | hERG ctr inactive | KCNK9 spec inactive | Kir2-1 patch inh 72%
CC(C)c1ccc(C(C)NCCS(=O)(=O)c2ccc(Cl)cc2)cc1 (stereo unspecified)	Kir21 block -8 | hERG ctr inactive | KCNK9 spec inactive | Kir2-1 patch inh 5.1%
O=C(c1ccccc1)c1ccc(OCC(O)CNCc2ccc(F)cc2)cc1 (stereo unspecified)	Kir21 block -9.2 (no result: SR-BI HDL uptake, SR-BI DiI-HDL act) | hERG ctr 60% | KCNK9 spec inactive | Kir2-1 patch inh 65%
Cc1cc(C)c2nc(N(CCCN(C)C)C(=O)c3ccc4c(c3)OCCO4)sc2c1	Kir21 block -6.4 (no result: DNA FID counter) | hERG ctr 66% | KCNK9 spec inactive | Kir2-1 patch inh inactive
COc1cccc(OC)c1OCCOc1ccccc1OC(C)C	Kir21 block -11 | hERG ctr inactive | KCNK9 spec inactive | Kir2-1 patch inh 42%
COCCC1CCCCN1C(=O)c1cc(COc2cccc(C(C)=O)c2)on1 (stereo unspecified)	none
CC(C)CN(C(=O)COC(=O)CNC(=O)c1sc2ccccc2c1Cl)C1CCS(=O)(=O)C1 (stereo unspecified)	none (no result: DNA FID counter) | hERG ctr inactive | KCNK9 spec inactive | Kir2-1 patch inh inactive
COc1ccc(N2CCN(Cc3nc4c(c(=O)n(C)c(=O)n4C)n3CCc3ccccc3)CC2)cc1	none
Clc1ccc2c(NCc3ccccc3)ccnc2c1	none (no result: SR-BI HDL uptake, SR-BI DiI-HDL act)
O=C(OC1CCCCC1=O)c1cccc(S(=O)(=O)N2CCOCC2)c1 (stereo unspecified)	none (no result: DNA FID counter)
CCCCN1C(=O)C(=O)N(CC(=O)Nc2sc(C)c(C)c2C(=O)OC)C1=O	none (no result: TMEM16A inh, DNA FID counter, Kir21 block)
COc1ccc(CN2CCCN(S(=O)(=O)c3ccc(Br)cc3)CC2)cc1	Kir21 block -6.8 | hERG ctr 67% | KCNK9 spec inactive | Kir2-1 patch inh 31%
